Pf Dd2 inh: blocks growth of Plasmodium falciparum Dd2 parasites; P. falciparum Dd2 growth, SYBR Green, 72 h; stronger effect = lower value; AID 1159554; activity change, % at 10 µM; 94,000 tested, 2.3% active; in the data active = activity change below about -80%; inconclusive = no clear call, values can overlap the other calls
IDH1 R132H inh: inhibitors of human IDH1 R132H; 70,000 tested, 0.18% active; O75874; AID 624101; inhibition, % at 10 µM; IDH1 R132H reductase, diaphorase/resazurin fluorescence, 60 min; in the data active = inhibition above about 34%; inconclusive = no clear call, values can overlap the other calls; inactive = below about 11%;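 note: 0% = DMSO and 100% = no enzyme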
KDM4C inh: KDM4C (human) demethylase inhibition | Q9H3R0 | GST-KDM4C 2-372, H3K9me3 peptide, LANCE TR-FRET | inhibition, % at 12.5 µM | 96,000 tested, 0.15% active | AID 720574;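 active = mean replicate inhibition above about 25%, with at least 55% of replicates also reaching it, limit read from the data, passing the limit was not always enough; inconclusive = only one of those two conditions met; inactive = neither condition met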
Target sequence (Q9H3R0 2-372 limits assumed): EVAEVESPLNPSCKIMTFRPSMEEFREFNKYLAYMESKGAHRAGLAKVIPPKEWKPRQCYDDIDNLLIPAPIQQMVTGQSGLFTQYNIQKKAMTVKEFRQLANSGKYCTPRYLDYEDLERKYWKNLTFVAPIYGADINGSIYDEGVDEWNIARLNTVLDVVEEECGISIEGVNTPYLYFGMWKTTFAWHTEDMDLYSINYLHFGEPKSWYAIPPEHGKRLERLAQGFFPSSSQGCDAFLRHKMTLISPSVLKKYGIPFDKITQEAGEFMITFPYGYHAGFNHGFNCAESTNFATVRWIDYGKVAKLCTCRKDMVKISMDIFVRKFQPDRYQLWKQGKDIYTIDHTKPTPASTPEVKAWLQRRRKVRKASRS
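System: N-terminal GST-fused human GASC-1 (KDM4C) fragment, residues 2-372; amount: enzyme final amount 10 nM; incubation: reaction 30 min RT, detection step 1 h RT; medium: HEPES buffer, pH 7.5, plus ascorbate; technique: LANCE TR-FRET, Eu antibody, ULight-streptavidin, EDTA, ex 340 nm, em 618/671 nm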
Tcruzi prolif: inhibitors of T. cruzi proliferation. T. cruzi beta-gal in NIH3T3, GalScreen luminescence, 90 h. inhibition, % at 8.34 µM. 77,000 tested, 5.9% active. AID 624255;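 active = mean inhibition above about 93%, with at least 55% of replicates each passing it, limit read from the data, passing the limit was not always enough; inconclusive = only one of those two conditions holds; inactive = neither condition holds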
* hit, by the source's call; ? = inconclusive; · = no result given. The list is not random: actives were taken first. Their share in the collection is about 5.8%.

SMILES	Pf Dd2 inh	IDH1 R132H inh	KDM4C inh	Tcruzi prolif
Cc1cc(C(=O)Nc2cccc3c2O[C@@H](CN(C)Cc2ccc(C(=O)Nc4ccccc4N)cc2)[C@H](C)CN([C@H](C)CO)C3=O)n(C)n1	-92*	0	16	98
COc1ccc(N(CC(=O)Nc2cc(C)ccc2C)S(C)(=O)=O)cc1OC	·	0	·	·
CCCCn1c2ccccc2c2nnc(SCCN3CCOCC3)nc21	·	1	·	·
CCCN(C)C[C@H]1OCCCC[C@H](C)Oc2ccc(NC(=O)Nc3ccc4c(c3)OCO4)cc2C(=O)N([C@@H](C)CO)C[C@@H]1C	·	·	-1	44
C[C@@H]1CN([C@@H](C)CO)S(=O)(=O)c2ccc(C#CCN(C)C)cc2O[C@H]1CN(C)CC1CCCC1	-83*	-2	0	88
C[C@@H]1CN([C@H](C)CO)C(=O)c2cc(NC(=O)Nc3ccccc3)ccc2O[C@@H](C)CCCCO[C@@H]1CN(C)C(=O)NC1CCCCC1	-85*	·	-1	-21
OC[C@H]1[C@@H](c2ccc(C#Cc3ccccc3)cc2)[C@H]2CN(CC3CCOCC3)CCCCN21	-16	·	-1	94
C/C=C/c1ccc2c(c1)[C@@H]1[C@@H](CCN1S(=O)(=O)c1ccccc1C)[C@H](CO)N2	-86*	·	-2	·
COc1ccc(NC(=O)N(C)C[C@@H]2Oc3c(NC(=O)c4nc5ccccc5s4)cccc3C(=O)N([C@@H](C)CO)C[C@H]2C)cc1	-87*	0	-1	24
COc1ccccc1C#Cc1ccc([C@H]2[C@@H](C#N)N(C(=O)C3CCCCC3)[C@H]2CO)cc1	-92*	·	·	84
C[C@H](CO)N1C[C@H](C)[C@H](CN(C)Cc2ccc(C(=O)Nc3ccccc3N)cc2)Oc2c(NC(=O)Nc3ccc4c(c3)OCO4)cccc2C1=O	-79	0	-1	110
COc1ccccc1C#Cc1ccc2c(c1)O[C@@H](CN(C)C)[C@@H](C)CN([C@@H](C)CO)S2(=O)=O	-64	0	-1	·
C/C=C/c1ccc2c(c1)O[C@@H](CN(C)C(=O)Cc1ccncc1)[C@H](C)CN([C@H](C)CO)S2(=O)=O	-84*	2	-1	17
COc1ccc(NC(=O)N(C)C[C@H]2Oc3c(NC(=O)Nc4ccccc4)cccc3C(=O)N([C@H](C)CO)C[C@H]2C)cc1	-86*	·	3	-7
Cc1nc(SCC(N)=O)c2c(C)c(C)sc2n1	·	0	·	·
N#C[C@@H]1[C@H](c2ccccc2-c2cccc(F)c2)[C@H](CO)N1C(=O)C1CCCC1	-95*	·	-1	·
CCCC#Cc1ccc2c(c1)O[C@H](CN(C)C(=O)c1ccncc1)[C@@H](C)CN([C@@H](C)CO)S2(=O)=O	-49	7	-3	80
COc1ccc(S(=O)(=O)N(C)C[C@H]2OCCCC[C@H](C)Oc3ccc(NC(=O)c4ccccc4)cc3C(=O)N([C@@H](C)CO)C[C@H]2C)cc1	-85*	0	-3	59
N[C@H]1CC[C@H](CCn2cc(C3CC3)nn2)O[C@@H]1CO	9	·	31*	·
NC(=O)/C(=C/c1ccc2c(c1)OCO2)NC(=O)c1ccc(Br)cc1	·	0	·	·
C[C@H](CO)N1C[C@H](C)[C@H](CN(C)Cc2ccc(C(=O)Nc3ccccc3N)cc2)OCCCC[C@H](C)Oc2ccc(NC(=O)C3CCCCC3)cc2C1=O	-92*	3	-2	·
Cc1ccc(Cl)cc1NC(=O)C(C)NS(=O)(=O)c1ccc(Br)cc1 (stereo not given)	·	0	·	·
CCCCn1cc(C2CC(=O)N(c3ccc(Br)cc3)C2=O)c2ccccc21 (stereo not given)	·	0	·	·
COc1cccc(C#Cc2ccc([C@H]3[C@@H](CO)N(C(=O)C4CCCCC4)[C@H]3C#N)cc2)c1	-95*	0	-4	89
O=C(CN1CCOCC1)N1CC[C@@H]2[C@@H](CO)Nc3ccc(-c4ccccc4F)cc3[C@@H]21	-4	·	-1	50
C[C@@H]1CN([C@H](C)CO)C(=O)c2c(c3ccccc3n2C)-c2ccccc2CO[C@@H]1CN(C)S(=O)(=O)c1ccc([N+](=O)[O-])cc1	-69	·	9	·
C[C@H]1CCCCO[C@@H](CN(C)Cc2ccccc2)[C@@H](C)CN([C@@H](C)CO)C(=O)c2cc(NC(=O)Nc3ccc(F)cc3)ccc2O1	-86*	0	-3	84
COc1cccc2c1oc(=O)c1c(NC(C)=O)nc(-c3cccs3)nc12	·	-1	·	·
C[C@H](CO)N1C[C@H](C)[C@H](CN(C)S(=O)(=O)c2ccc([N+](=O)[O-])cc2)OCc2ccccc2-c2c(n(C)c3ccccc23)C1=O	-92*	·	-1	·
COc1ccc(CN(C)C[C@H]2Oc3c(NC(=O)c4ccc(-c5nccs5)cc4)cccc3C(=O)N([C@H](C)CO)C[C@@H]2C)cc1	-60	-1	1	9
